Reference: PubChem BioAssay AID651869 (Broad Institute, 2012)

The molecules below were run on T. cruzi CAI/72 in BESM cells, trypomastigote emergence, microscopy (assay: cidal versus static activity on T. cruzi, late-stage follow-up, mechanism study for T. cruzi inhibitor project, imaging, CAI/72 strain, BESM host cells, 29-day treatment, set 2 (AID 651869)). Conditions: active compounds read high.
Summary of the method: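 Assay system: bovine embryo skeletal muscle (BESM) cells infected with Trypanosoma cruzi CAI/72. Timing: dosing on alternate days across 29 days, then 20-day withdrawal. Signal: daily light-microscope check for trypomastigote release.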

Q: With C[C@H]1CN([C@@H](C)CO)C(=O)c2cccc(NC(=O)c3ccncc3)c2O[C@@H]1CN(C)Cc1ccc(Oc2ccccc2)cc1 as the molecule, how does the cidality slope score read?
A: The cidality slope score was 1100.

Q: With C[C@H]1CN([C@@H](C)CO)C(=O)c2cccc(NC(=O)c3ccncc3)c2O[C@H]1CN(C)Cc1ccc(Oc2ccccc2)cc1 as the molecule, how does the cidality slope score read?
A: The cidality slope score was 1100.

Q: For O=C(Cn1ccnc1[N+](=O)[O-])NCc1ccccc1, which cidality slope score is on record?
A: Its cidality slope score is 12.

Q: Which cidality slope score does the source give for C[C@@H]1CN([C@@H](C)CO)C(=O)c2cccc(NC(=O)c3ccncc3)c2O[C@H]1CN(C)Cc1ccc(Cl)cc1 here?
A: Its cidality slope score is 7.6.

Q: For C[C@@H]1CN([C@@H](C)CO)C(=O)c2cccc(NC(=O)c3ccncc3)c2O[C@H]1CN(C)Cc1cccc(Cl)c1, which cidality slope score is on record?
A: Its cidality slope score is 75.

Q: Which cidality slope score does the source give for C[C@@H]1CN([C@H](C)CO)C(=O)c2cccc(NC(=O)c3ccncc3)c2O[C@H]1CN(C)Cc1ccccc1 here?
A: The cidality slope score was 85.

Q: How did the cidality slope score turn out when CC(C)N1C[C@@H](C)[C@H](CN(C)Cc2cccc(Oc3ccccc3)c2)Oc2c(NC(=O)c3ccncc3)cccc2C1=O was run?
A: The cidality slope score was 1100.

Q: With C[C@H](CO)N1C[C@H](C)[C@H](CN(C)Cc2ccc(Oc3ccccc3)cc2)Oc2c(NC(=O)c3ccncc3)cccc2C1=O as the molecule, how does the cidality slope score read?
A: The cidality slope score was 85.

Q: For C[C@@H]1CN([C@H](C)CO)C(=O)c2cccc(NC(=O)c3ccncc3)c2O[C@H]1CN(C)Cc1ccc(Oc2ccccc2)cc1, which cidality slope score is on record?
A: Its cidality slope score is 1100.

Q: How did the cidality slope score turn out when C[C@@H]1CN([C@@H](C)CO)C(=O)c2cccc(NC(=O)c3ccncc3)c2O[C@H]1CN(C)Cc1ccc(Oc2ccccc2)cc1 was run?
A: The cidality slope score was 1100.
